From ChEMBL document CHEMBL5357076, “Structure-ATPase Activity Relationship of Rhodamine Derivatives as Potent Inhibitors of P-Glycoprotein CmABCB1” (ACS Med Chem Lett, 2024)
Activity calls are given as the source filed them. The calls are words filed in the database; no cut-off is given here.

Assays:
[1] = Inhibition of Cyanidioschyzon merolae ABCB1 ATPase activity assessed as inhibition constant by colorimetric analysis
Method in brief: (§1)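 Purified wild-type CmABCB1 in β-DDM micelles; ATPase activity measured against rhodamine concentration with 5 mM ATP in 50 mM Tris–HCl (pH 7.5 at 37 °C), 150 mM NaCl, 0.05% (w/v) β-DDM, 37 °C, 30 min. Bell-shaped activity curve fitted to a modified Michaelis–Menten equation giving Km (stimulation) and Ki (substrate inhibition); means ± SD, n = 3.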

Cyanidioschyzon merolae [2] = assay: Binding affinity to Cyanidioschyzon merolae ABCB1 assessed as Km; method in brief: as §1
Cyanidioschyzon merolae [3] = assay: Substrate activity at Cyanidioschyzon merolae ABCB1 4WY/M391W mutant assessed as tryptophan quenching ratio by measuring inner chamber entry by fluorescence based analysis
Method in brief: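 Purified CmABCB1 4WY/M391W mutant (four of six native Trp removed, Trp introduced at 391), 13 μg/mL in 20 mM Tris–HCl (pH 7.5 at 25 °C), 150 mM NaCl, 0.05% (w/v) β-DDM, titrated with compound (0–1.0 μM) at 25 °C; excitation 290 nm, quenching ratio of emission at 340 nm.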

Cyanidioschyzon merolae [4] = assay: Potency index, ratio of test compound Km to Rhodamine 6G Km for binding affinity to Cyanidioschyzon merolae ABCB1 assessed as Km
Cyanidioschyzon merolae [5] = assay: Potency index, ratio of test compound Ki to Rhodamine 6G Ki for inhibition of Cyanidioschyzon merolae ABCB1 ATPase activity assessed as inhibition constant by colorimetric analysis
Saccharomyces cerevisiae [6] = assay: Antimicrobial activity against Saccharomyces cerevisiae expressing AD1-8u- cells assessed as growth inhibition upto 30 uM incubated for 15 to 17 hrs; type: functional, organism-based; conditions: time 15-17 hrs
Method in brief: (§2)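 S. cerevisiae AD1-8u cells expressing wild-type CmABCB1, alongside mock-transfected AD1-8u cells, grown in YPD medium with a range of drug concentrations at 30 °C for 15–17 h; growth compared between strains; means ± SD, n = 3.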

Saccharomyces cerevisiae [7] = assay: Antimicrobial activity against Saccharomyces cerevisiae expressing AD1-8u- cells assessed as growth inhibition at 1 uM incubated for 15 to 17 hrs; type: functional, organism-based; conditions: time 15-17 hrs; method in brief: as §2

SMILES | Ki [1] [µM] | Km (Cyanidioschyzon merolae [2]) [µM] | other results
CCCC/N=c1/cc2oc3cc(NCCCC)c(C)cc3c(-c3ccccc3C(=O)OCCCC)c-2cc1C | 160 | 3.2 | 
COc1ccc(COC(=O)c2ccccc2C2=c3cc4c(cc3Oc3cc5c(cc32)CCCN5)=NCCC4)cc1 | 9.1 | 0.73 | 
O=C(OCc1ccc2ccccc2c1)c1ccccc1C1=c2cc3c(cc2Oc2cc4c(cc21)CCCN4)=NCCC3 | 9.6 | 0.77 | 
CCCCOC(=O)c1ccccc1C1=c2cc3c4c(c2Oc2c1cc1c5c2CCCN5CCC1)CCC[N+]=4CCC3 | 43 | 1.5 | 
CCCCOC(=O)c1ccccc1-c1c2cc(C)c(=[N+]3CCCC3)cc-2oc2cc(N3CCCC3)c(C)cc12 | 110 | 1.1 | 
COc1cccc(OC)c1COC(=O)c1ccccc1C1=c2cc3c(cc2Oc2cc4c(cc21)CCCN4)=NCCC3 | 5.8 | 0.55 | Activity (Cyanidioschyzon merolae [3]): 30%; Ratio (Cyanidioschyzon merolae [4]): 5; Ratio Ki (Cyanidioschyzon merolae [5]): 120
CCCCOC(=O)c1ccccc1-c1c2cc(C)/c(=N\CC)cc-2oc2cc(NCC)c(C)cc12 | 560 | 4.6 | 
CCCCOC(=O)c1ccccc1C1=c2cc3c(cc2Oc2cc4c(cc21)CCCN4)=NCCC3 | 14 | 1.7 | 
COc1ccccc1COC(=O)c1ccccc1C1=c2cc3c(cc2Oc2cc4c(cc21)CCCN4)=NCCC3 | 8.2 | 0.5 | 
CC/N=c1/cc2oc3cc(NCC)c(C)cc3c(-c3ccccc3C(=O)OCC)c-2cc1C | 690 | 2.9 | Activity (Saccharomyces cerevisiae [6]): inactive; Activity (Saccharomyces cerevisiae [7]): Active
O=C(OCCc1ccccc1)c1ccccc1C1=c2cc3c(cc2Oc2cc4c(cc21)CCCN4)=NCCC3 | 8.1 | 1.4 | 

Second part, led by results:

Ki [1] [µM] | Km (Cyanidioschyzon merolae [2]) [µM] | SMILES | other results
8.2 | 0.58 | COc1cccc(COC(=O)c2ccccc2C2=c3cc4c(cc3Oc3cc5c(cc32)CCCN5)=NCCC4)c1 | 
8.4 | 0.56 | Cc1cccc(COC(=O)c2ccccc2C2=c3cc4c(cc3Oc3cc5c(cc32)CCCN5)=NCCC4)c1 | 
12 | 0.55 | O=C(OCc1cccc([N+](=O)[O-])c1)c1ccccc1C1=c2cc3c(cc2Oc2cc4c(cc21)CCCN4)=NCCC3 | 
31 | 0.31 | COc1cc(COC(=O)c2ccccc2C2=c3cc4c(cc3Oc3cc5c(cc32)CCCN5)=NCCC4)cc(OC)c1 | 
8.9 | 0.81 | O=C(OCc1ccccc1)c1ccccc1C1=c2cc3c(cc2Oc2cc4c(cc21)CCCN4)=NCCC3 | 
1.2 | 3.9 | O=C(OCc1ccccc1C(F)(F)F)c1ccccc1C1=c2cc3c(cc2Oc2cc4c(cc21)CCCN4)=NCCC3 | 
18 | 0.44 | O=C(OCc1cccc(C(F)(F)F)c1)c1ccccc1C1=c2cc3c(cc2Oc2cc4c(cc21)CCCN4)=NCCC3 | 
10 | 0.52 | CN(C)c1cccc(COC(=O)c2ccccc2C2=c3cc4c(cc3Oc3cc5c(cc32)CCCN5)=NCCC4)c1 | 
6.3 | 2.3 | O=C(OCc1cc(C(F)(F)F)cc(C(F)(F)F)c1)c1ccccc1C1=c2cc3c(cc2Oc2cc4c(cc21)CCCN4)=NCCC3 | 
